As a reminder, the pIC50 is −log10 of the IC50, conventionally taken in molar units. One may read the pKd as the Kd on a negative log10 scale, so that one unit is a factor of ten.

These results are taken from ChEMBL document CHEMBL1152777, “Potent non-benzoquinone ansamycin heat shock protein 90 inhibitors from genetic engineering of Streptomyces hygroscopicus” (J Med Chem, 2009).

Series [1] concerns Mus musculus. The series is described as follows: Inhibition of HSP90 in human COLO205 tumor bearing nu/nu mouse assessed as reduction of ErbB2 protein level at 30 mg/kg, […] after 4 hrs by ELISA. Type of series: functional, organism-based. Also on record: dose 30 mg/kg. In short, it runs like this:
(§1)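 COLO205 xenograft mice were given a single dose. Tumors were harvested 4 or 24 h later and tumor lysates assayed by ELISA for Hsp70 or ErbB2 protein levels. Vehicle-dosed mice served as comparison.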
(In general: ELISA stands for enzyme-linked immunosorbent assay.)

Series [2] relates to COLO 205. The series is described as follows: Antitumor activity against human COLO205 tumor bearing mouse assessed as reduction of tumor volume at 30 mg/kg, iv administered once daily for 5 days with 2 day interval for total 13 doses. Type of series: functional, organism-based. More on the design: dose 30 mg/kg. In short, it runs like this:
(§2)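 COLO205 tumor-bearing mice received iv doses of vehicle or test agent (15, 30 or 90 mg/kg) daily for 5 days, then a 2-day holiday, for 13 doses in total. Groups had 10 mice each. Tumor growth was followed over the dosing period and compared with vehicle.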

For a further series, the system named is HCT-116. In words: Cytotoxicity against human HCT116 cells after 72 hrs. The format is functional, cell-based. Conditions: HCT-116, 72 h. In short, it runs like this:
(§3)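 Viability was read by CellTiter-Glo luminescent assay. Values are means of three independent determinations.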

Series [3] concerns Mus musculus. In words: Toxicity in human COLO205 tumor bearing nu/nu mouse assessed as body weight change at 30 mg/kg, iv administered once daily for 5 days with 2 day interval for total 13 doses. Type of series: organism-based. More on the design: dose 30 mg/kg, route intravenous. Conditions: in vivo.
Series [4] relates to Mus musculus. The series is described as follows: Toxicity in human COLO205 tumor bearing nu/nu mouse assessed as body weight change at 15 mg/kg, iv administered once daily for 5 days with 2 day interval for total 13 doses. Type of series: organism-based. Also on record: dose 15 mg/kg, route intravenous. The conditions noted are these: in vivo.
In series [5] the test system is COLO 205. The series is described as follows: Antitumor activity against human COLO205 tumor bearing mouse assessed as reduction of tumor volume dosed intravenously once daily for 5 days with 2 day interval for total 13 doses. Type of series: functional, organism-based. In short, it runs like this: as §2
Series [6] concerns Mus musculus. The series is described as follows: Inhibition of HSP90 in human COLO205 tumor bearing nu/nu mouse assessed as induction of HSP70 expression at 30 mg/kg, […] after 4 hrs by ELISA. Type of series: functional, organism-based. More on the design: dose 30 mg/kg. In short, it runs like this:
as §1

Series [7] deals with COLO 205. The series is described as follows: Antitumor activity against human COLO205 tumor bearing mouse assessed as reduction of tumor volume at 15 mg/kg, iv once daily for 5 days with 2 day interval for total 13 doses. Type of series: functional, organism-based. Also on record: dose 15 mg/kg. In short, it runs like this:
as §2

The nature of series [8]: Cytotoxicity against NQ01-deficient human MDA468 cells after 72 hrs. Type of series: functional, cell-based. Conditions: MDA-MB-468, 72 h. In short, it runs like this:
as §3

Another series concerns SK-OV-3. In words: Cytotoxicity against human SKOV3 cells after 72 hrs. The format is functional, cell-based. The conditions noted are these: SK-OV-3, 72 h. In short, it runs like this:
as §3

Series [9] concerns Mus musculus. The series is described as follows: Inhibition of HSP90 in human COLO205 tumor bearing nu/nu mouse assessed as reduction of ErbB2 protein level at 30 mg/kg, iv after 24 hrs by ELISA.
For series [10], the system named is Mus musculus. The series is described as follows: Inhibition of HSP90 in human COLO205 tumor bearing nu/nu mouse assessed as induction of HSP70 expression at 30 mg/kg, […] after 24 hrs by ELISA. Type of series: functional, organism-based. More on the design: dose 30 mg/kg. In short, it runs like this:
as §1

The target of series [11] is T1, Heat shock protein HSP 90-alpha (Homo sapiens, UniProt P07900). In words: Binding affinity to human recombinant Hsp90alpha N-terminal domain by scintillation proximity assay. (In general: SPA uses beads or plates that emit light when radiolabelled molecules are held near them.)
The subject of a further series is NCI-H596. In words: Cytotoxicity against NQ01-deficient human NCI-H596 cells after 72 hrs. Conditions: NCI-H596, 72 h. The format is functional, cell-based. In short, it runs like this: as §3
The test system of series [12] is MCF7. The series is described as follows: Cytotoxicity against human MCF7 cells after 72 hrs. Conditions: MCF7, 72 h. Type of series: functional, cell-based. In short, it runs like this:
as §3

Series [13] relates to SK-BR-3. In words: Cytotoxicity against human SKBR3 cells after 72 hrs. Conditions: SK-BR-3, 72 h. Type of series: functional, cell-based. In short, it runs like this: as §3
Series [14] has as its system MCF7. The series is described as follows: Cytotoxicity against human MCF7 cells after 72 hrs in presence of NQO1 inhibitor dicoumarol. Type of series: functional, cell-based. The conditions noted are these: MCF7, 72 h. In short, it runs like this: as §3
Series [15] deals with SK-BR-3. In words: Cytotoxicity against human SKBR3 cells after 72 hrs in presence of NQO1 inhibitor dicoumarol. The format is functional, cell-based. Conditions: SK-BR-3, 72 h. In short, it runs like this: as §3
The target of series [16] is T1, Heat shock protein HSP 90-alpha. In words: Binding affinity to human recombinant Hsp90alpha N-terminal domain by isothermal titration calorimetry. A general note: ITC needs no label: the signal is the heat of the interaction.
Series [17] deals with COLO 205. The series is described as follows: Antitumor activity against human COLO205 tumor bearing mouse assessed as reduction of tumor volume at 90 mg/kg, iv administered once daily for 5 days with 2 day interval for total 13 doses. The format is functional, organism-based. More on the design: dose 90 mg/kg. In short, it runs like this: as §2

pIC50, pKd: −log10 of the molar value. The source made the active and inactive calls. No cut-off for these calls is given here.

In the case of `CO[C@H]1C[C@H](C)Cc2cc(cc(Cl)c2O)NC(=O)/C(C)=C/CC[C@H](OC)[C@@H](OC(N)=O)/C(C)=C/[C@H](C)[C@H]1O`, the outcome in the series on Mus musculus [1], in the series with COLO 205 [2], in the series with Mus musculus [6], in the series with COLO 205 [7], in the series with Mus musculus [9] and in the series on Mus musculus [10] was Active. The pIC50 in the series with HCT-116 was 6.92; in series [8], 7.05; in the series on SK-OV-3 it was 6.85. The Activity result in the series with Mus musculus [3] is “Non-toxic”; in the series on Mus musculus [4], “Non-toxic”; with COLO 205 [5] it was “Dose-dependent effect”. The pKd in [11] was 7.30.
`CO[C@H]1/C=C\C=C(/C)C(=O)Nc2cc(Cl)c(O)c(c2O)C[C@@H](C)C[C@H](OC)[C@H](O)[C@@H](C)/C=C(\C)[C@@H]1OC(N)=O`: the pIC50 is 6.15 in the series on NCI-H596; 6.37 with HCT-116; 6.48 in the series with MCF7 [12]; 6.35 in series [8]; 6.46 in the series with SK-OV-3; 6.40 in the series on SK-BR-3 [13].
Regarding `CO[C@H]1/C=C\C=C(/C)C(=O)NC2=CC(=O)C(NCCN(C)C)=C(C[C@@H](C)C[C@H](OC)[C@H](O)[C@@H](C)/C=C(\C)[C@@H]1OC(N)=O)C2=O` [ALVESPIMYCIN], the pIC50 was 5.96 with NCI-H596; 7.24 with HCT-116; 7.15 in the series with MCF7 [12]; 5.80 in series [8]; 6.91 in the series with SK-OV-3; 6.06 with MCF7 [14]. Besides, the pIC50 in the series on SK-BR-3 [13] is 7.24; in the series on SK-BR-3 [15], 6.64.
For the compound `CO[C@H]1/C=C\C=C(/C)C(=O)Nc2ccc(O)c(c2)C[C@@H](C)C[C@H](OC)[C@H](O)[C@@H](C)/C=C(\C)[C@@H]1OC(N)=O`, the pKd in [16] is 8.60. The pIC50 is 6.49 with NCI-H596, 6.75 in the series with HCT-116, 6.80 in series [8] and 7.08 with SK-BR-3 [13].
Take `CO[C@H]1C[C@H](C)Cc2cccc(c2)NC(=O)/C(C)=C/CC[C@H](OC)[C@@H](OC(N)=O)/C(C)=C/[C@H](C)[C@H]1O`: the pKd in [16] was 8.27. Also, the pIC50 in the series on NCI-H596 was 6.41; in the series on HCT-116 it was 6.62; in the series on MCF7 [12], 6.86; in series [8] it was 6.72; in the series on SK-OV-3, 6.49; in the series on SK-BR-3 [13], 7.02.
As for `C=CCNC1=C2C[C@@H](C)C[C@H](OC)[C@H](O)[C@@H](C)/C=C(\C)[C@H](OC(N)=O)[C@@H](OC)/C=C\C=C(/C)C(=O)NC(=CC1=O)C2=O` [TANESPIMYCIN], the negative-log IC50 (pIC50) in the series on NCI-H596 was 5.80; in the series with HCT-116, 6.69; in the series with MCF7 [12], 7.24; in series [8] it was 5.82; in the series on SK-OV-3 it was 6.62; with MCF7 [14], 6.18. The negative-log IC50 (pIC50) was 7.36 with SK-BR-3 [13] and 6.39 in the series on SK-BR-3 [15]. Also, the outcome with COLO 205 [7] and in the series with COLO 205 [17] was Active.
In the case of `CO[C@H]1C[C@H](C)Cc2cc(ccc2O)NC(=O)/C(C)=C/CC[C@H](OC)[C@@H](OC(N)=O)/C(C)=C/[C@H](C)[C@H]1O`, the pKd in series [16] was 9.10. The pIC50 in the series with NCI-H596 was 5.92; with HCT-116 it was 5.98; with MCF7 [12], 6.21; in [8], 6.38; in the series with SK-BR-3 [13], 6.08.
